The test system of assay [1] is T98G. Description: Induction of cell death in human T98G cells at 4.2 to 18.4 uM after 24 hrs by trypan blue assay in presence of zVAD-fmk. Format: functional, cell-based.
Assay [2] is described as follows: Cytotoxicity against human MIAPaCa2 cells after 48 hrs by resazurin assay. The class given is functional, cell-based. As to conditions: MIA PaCa-2, 48 h. (Alamar Blue is a resazurin reagent that responds to reducing activity.)
Assay [3] has as its system A549. Description: Induction of cell death in human A549 cells assessed as accumulation of poly-ubiquitinated proteins at 2.5 to 10 uM after 24 hrs by immunoblot assay. Format: functional, cell-based. An outline of the steps:
(§1)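 A549 cells dosed at three levels (2.5, 5, 10 µM or 1, 2.5, 5 µM depending on inhibitor); lysates made after 24 h. Immunoblots probed poly-ubiquitin, p53 and Noxa, quantified by densitometry; mean of two experiments.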

For assay [4], the target named is T1, Ubiquitin carboxyl-terminal hydrolase 2 (Homo sapiens) (UniProt O75604).
T1 sequence (whole entry): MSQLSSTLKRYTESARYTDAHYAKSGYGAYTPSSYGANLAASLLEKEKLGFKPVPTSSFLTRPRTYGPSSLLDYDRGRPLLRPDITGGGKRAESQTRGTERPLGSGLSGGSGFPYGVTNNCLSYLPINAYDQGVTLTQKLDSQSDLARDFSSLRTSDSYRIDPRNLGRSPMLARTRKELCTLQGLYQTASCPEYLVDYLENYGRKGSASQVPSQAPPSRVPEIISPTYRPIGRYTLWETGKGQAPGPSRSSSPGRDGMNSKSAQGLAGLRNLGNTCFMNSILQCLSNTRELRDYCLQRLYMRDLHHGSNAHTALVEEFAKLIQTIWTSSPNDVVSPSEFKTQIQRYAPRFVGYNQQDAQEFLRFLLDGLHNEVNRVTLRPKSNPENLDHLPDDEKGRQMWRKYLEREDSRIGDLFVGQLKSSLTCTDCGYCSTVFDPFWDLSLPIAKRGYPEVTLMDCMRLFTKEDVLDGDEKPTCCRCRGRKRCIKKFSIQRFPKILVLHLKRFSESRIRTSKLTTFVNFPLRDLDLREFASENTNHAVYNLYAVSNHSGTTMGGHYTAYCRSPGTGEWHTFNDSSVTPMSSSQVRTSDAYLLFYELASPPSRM
Description: Inhibition of USP2 catalytic domain (unknown origin) expressed in bacteria using Ub-AMC as substrate preincubated for 30 mins before substrate addition measured after 60 mins by fluorescence assay. In a few lines:
(§2)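 Purified isopeptidase activity was measured with ubiquitin-AMC as fluorogenic substrate; IC50 was derived from inhibition.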

For assay [5], the system named is A549. Description: Induction of cell death in human A549 cells assessed as accumulation of p53 at 10 uM after 48 hrs by immunoblot assay. The class given is functional, cell-based. An outline of the steps:
(§3)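 A549 cells grown in normal or A375-conditioned medium, treated with 10 µM. Immunoblots probed poly-ubiquitin accumulation, p53 stabilization and Noxa induction.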
On the technique in general: A western blot detects proteins with antibodies after separation by electrophoresis.

Assay [6] relates to HT-29. Description: Cytotoxicity against human HT-29 cells after 48 hrs by resazurin assay. Format: functional, cell-based. The settings on record: HT-29, 48 h.
Assay [7] has as its system A549. Description: Cytotoxicity against human A549 cells after 48 hrs by resazurin assay. Format: functional, cell-based. The settings on record: A549, 48 h.
Assay [8] relates to A-375. Description: Cytotoxicity against human A375 cells after 48 hrs by resazurin assay. The class given is functional, cell-based. The settings on record: A-375, 48 h.
Assay [9] relates to A549. Description: Induction of cell death in human A549 cells at 2.5 to 10 uM after 48 hrs by trypan blue assay. Format: functional, cell-based. An outline of the steps:
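A549 or A375 cells treated 48 h with 2.5–10 µM. Cell death was scored by trypan blue exclusion as a function of concentration.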

A short description of assay [10]: Cytotoxicity against human U87MG cells after 48 hrs by resazurin assay. The class given is functional, cell-based, U-87MG ATCC. As to conditions: U-87 MG. In a few lines: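 U87MG glioblastoma cells treated with compounds; viability read by resazurin 48 h after treatment. IC50 from triplicate experiments, reported as mean and s.d.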
For assay [11], the system named is A549. Description: Induction of cell death in human A549 cells assessed as stabilization of p53 at 2.5 to 10 uM after 24 hrs by immunoblot assay. The class given is functional, cell-based. In a few lines:
as §1

Assay [12] deals with U-87 MG. Description: Induction of apoptosis in human U87MG cells assessed as caspase activation at 0.6 to 10 uM after 24 hrs by rhodamine-based fluorescence assay. Format: functional, cell-based. The settings on record: U-87MG ATCC. An outline of the steps:
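U87MG or T98G cells exposed 24 h to the listed concentrations. Caspase activity was read as relative fluorescence units from the rhodamine 110 bis-(N-Z-L-aspartyl-L-glutamyl-L-valyl-aspartic acid amide) fluorogenic substrate.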

Assay [13] relates to A549. Description: Induction of cell death in human A549 cells assessed as accumulation of Noxa at 10 uM after 48 hrs by immunoblot assay. Format: functional, cell-based. In a few lines: as §3
A further assay deals with U-87MG ATCC. Description: Induction of cell death in human U87MG cells at 4.2 to 18.4 uM after 24 hrs by trypan blue assay in presence of zVAD-fmk. The class given is functional, cell-based.
In assay [14] the target is T2, Ubl carboxyl-terminal hydrolase 18 (Homo sapiens, UniProt Q9UMW8).
T2 sequence (Q9UMW8 whole entry): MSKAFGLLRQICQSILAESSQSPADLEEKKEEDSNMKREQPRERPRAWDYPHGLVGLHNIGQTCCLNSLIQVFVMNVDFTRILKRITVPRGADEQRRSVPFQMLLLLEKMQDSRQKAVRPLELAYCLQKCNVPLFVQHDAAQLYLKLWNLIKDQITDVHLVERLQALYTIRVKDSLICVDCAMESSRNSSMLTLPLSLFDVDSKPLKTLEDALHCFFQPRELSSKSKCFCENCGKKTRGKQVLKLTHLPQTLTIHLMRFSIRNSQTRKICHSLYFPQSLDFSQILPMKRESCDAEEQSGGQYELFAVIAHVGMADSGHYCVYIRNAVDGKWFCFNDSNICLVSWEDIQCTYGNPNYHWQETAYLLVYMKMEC
Description: Inhibition of recombinant human USP18 (16 to 372 aa) expressed in Sf9 cells using ISG15-AMC as substrate preincubated for 30 mins before substrate addition measured after 60 mins by fluorescence assay.

For assay [15], the system named is T98G. Description: Induction of necrosis in human T98G cells at 0.6 to 10 uM after 24 hrs by trypan blue assay. Format: functional, cell-based. In a few lines:
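T98G cells exposed 24 h to the listed concentrations. Cell death was scored as percent of trypan blue-positive cells.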

Assay [16] addresses T3, Ubl carboxyl-terminal hydrolase 18 (Homo sapiens) (UniProt Q9UMW8).
T3 sequence (whole entry): T2 sequence (Q9UMW8 whole entry)
Description: Inhibition of USP18 (unknown origin) expressed in human A549 cells coexpressing ISG15-GFP assessed as reduction in free GFP at 2.5 to 10 uM after 24 hrs by immunoblot assay. The class given is cell-based.

The test system of assay [17] is HT-29. Description: Induction of cell death in human HT-29 cells at 2.5 to 10 uM after 48 hrs by trypan blue assay. The class given is functional, cell-based.
The subject of assay [18] is U-87 MG. Description: Induction of necrosis in human U87MG cells at 0.6 to 10 uM after 24 hrs by trypan blue assay. Format: functional, cell-based. As to conditions: U-87MG ATCC. In a few lines:
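U87MG cells treated 24 h at the indicated concentrations. Death scored as percent trypan blue-positive cells. Caspase activity measured in parallel with a rhodamine 110 bis-(N-Z-DEVD amide) fluorogenic substrate and read in relative fluorescence units.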

For assay [19], the system named is A-375. Description: Induction of cell death in human A375 cells assessed as Noxa induction at 10 uM after 24 hrs by immunoblot assay. Format: functional, cell-based.
The test system of assay [20] is A-375. Description: Induction of cell death in human A375 cells assessed as stabilization of p53 at 10 uM after 24 hrs by immunoblot assay. Format: functional, cell-based.
For assay [21], the target named is Ubiquitin carboxyl-terminal hydrolase isozyme L1 (Homo sapiens) (UniProt P09936). Description: Inhibition of GST-tagged recombinant full-length UCHL1 (unknown origin) expressed in bacteria using Ub-AMC as substrate preincubated for 30 mins before substrate addition measured after 60 mins by fluorescence assay. An outline of the steps:
as §2

Activity calls are given as the source filed them. The rule behind the calls is not given here.

Chain of Ubiquitin carboxyl-terminal hydrolase isozyme L1 (Homo sapiens) (P09936 whole entry, looked up): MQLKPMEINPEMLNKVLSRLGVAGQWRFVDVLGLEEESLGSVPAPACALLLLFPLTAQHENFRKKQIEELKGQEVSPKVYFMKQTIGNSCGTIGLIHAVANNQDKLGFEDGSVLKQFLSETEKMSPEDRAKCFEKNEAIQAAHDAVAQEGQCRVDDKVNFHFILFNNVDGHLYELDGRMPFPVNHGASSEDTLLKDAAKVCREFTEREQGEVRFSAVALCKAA

Take `O=C1/C(=C/c2ccc([N+](=O)[O-])cc2)CC(O)C/C1=C\c1ccc([N+](=O)[O-])cc1` (configuration not stated): in the assay with T98G [1], the result was inactive. Further, the concentration for half-maximal inhibition (IC50) in [2] came to 35.2 µM; with HT-29 [6] it was 7.6 µM; in the assay with A549 [7], 16 µM; in the assay with A-375 [8] it was 6.1 µM; in assay [10], 4.62 µM; in [14] it was 21.2 µM. Besides, the outcome in the assay on A549 [3], in the assay with A549 [5], in the assay with A549 [9], in the assay on A549 [11], in the assay on U-87 MG [12] and in the assay on A549 [13] was Active. For the same compound, the outcome in the assay with U-87MG ATCC, in the assay with T98G [15], in the assay on HT-29 [17], with U-87 MG [18], in the assay on A-375 [19] and in the assay on A-375 [20] was Active. Also, the inhibition entry in assay [4] and in [21] was “inactive” each time. Moreover, the inhibition result in [16] is “Active”.

As a reminder, the IC50 is the concentration that gives 50% inhibition.

Values taken from ChEMBL document CHEMBL3407395, “Synthesis, characterization, and optimization for in vivo delivery of a nonselective isopeptidase inhibitor as new antineoplastic agent” (J Med Chem, 2015).
